Source: ChEMBL document CHEMBL3407477, “Synthesis and biological evaluation of compact, conformationally constrained bifunctional opioid agonist - neurokinin-1 antagonist peptidomimetics” (Eur J Med Chem, 2015)
Activity calls are given as the source filed them.

Key:
Rattus norvegicus [1] = organism: Rattus norvegicus; assay: Reduction of hyperalgesia in Wistar rat chronic constriction injury model at 1 nmol, it measured 7 days post CCI challenge by cold plate test; format: functional, organism-based
In short: (§1)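 In catheterized male Wistar rats with sciatic CCI, a single i.t. dose in water for injection was given on day 7. Thermal hyperalgesia was measured 30 min later as latency to hind-paw shake on a 5 °C cold plate. Data are %MPE, 6-12 rats/group, ANOVA with Bonferroni.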

Rattus norvegicus [2] = assay: Antiallodynic effect in Wistar rat chronic constriction injury model assessed as cross tolerance developement pretreated with morphine at 3.5 nmol, it qd for 6 days administered from 7 days post CCI challenge to day 13 measured 30 mins post compound challenge by cold plate test; format: functional, organism-based
In short: (§2)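 CCI Wistar rats were made tolerant by 6 days of once-daily i.t. dosing (morphine 3.5 nmol or hybrid 1 nmol). On day 13 they received a single i.t. challenge (morphine 3.5 nmol or hybrid 1 nmol) against repeated-vehicle controls. Von Frey and cold plate tests were run 30 min later. Data are %MPE, 6-8 rats/group, ANOVA with Bonferroni.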

Rattus norvegicus [3] = organism: Rattus norvegicus; assay: Antiallodynic effect in Wistar rat chronic constriction injury model at 0.1 to 1 nmol, it measured 7 days post CCI challenge by Von Frey test; format: functional, organism-based
In short: (§3)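 Male Wistar rats (300-350 g) with i.t. catheters (L4-L6) had CCI made by four loose silk ligatures on the right sciatic nerve. On day 7 they received a single i.t. dose in water for injection. Mechanical allodynia was measured 30 min later with an automatic von Frey device (0.5-26 g) on the midplantar hind paw. Data are %MPE, 6-12 rats/group, ANOVA with Bonferroni.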

Rattus norvegicus [4] = assay: Antiallodynic effect in Wistar rat chronic constriction injury model assessed as tolerance to neuropathic pain at 1 nmol, it qd for 6 days administered from 7 days post CCI challenge to day 13 by cold plate test; format: functional, organism-based
In short: (§4)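 CCI Wistar rats received once-daily i.t. injections (morphine 3.5 nmol, hybrids 1 nmol, in water for injection) from day 7 to day 13 after CCI. Von Frey and 5 °C cold plate tests were run 30 min after each dose. Data are %MPE and AUC, 12-16 rats/group, ANOVA with Bonferroni.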

Rattus norvegicus [5] = assay: Toxicity in Wistar rat assessed as death at 9.5 nmol, iv; format: organism-based; details: in vivo
Rattus norvegicus [6] = organism: Rattus norvegicus; assay: Toxicity in Wistar rat chronic constriction injury model at 11 nmol, it measured 7 days post CCI challenge; format: organism-based; details: in vivo, icv_or_intrathecal, 168 h
Rattus norvegicus [7] = organism: Rattus norvegicus; assay: Antiallodynic effect in Wistar rat chronic constriction injury model at 1 nmol, it measured 7 days post CCI challenge by Von Frey test; format: functional; in short: as §3
Rattus norvegicus [8] = organism: Rattus norvegicus; assay: Antinociceptive activity in Wistar rat at 0.1 nmol, it after 30 mins by tail flick test; format: functional
In short: (§5)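 Naive male Wistar rats (250-300 g) with i.t. catheters received a single i.t. injection in water for injection (5 µl plus 10 µl flush), 7 days after catheter implantation. Tail-flick latency to a light-bulb heat stimulus at two-thirds of tail length was read 30 min post-dose (timepoints up to 180 min), with a 9 s cut-off. Data are %MPE = (TL-BL)/(cut-off-BL)×100, 7-12 rats/group, ANOVA with Bonferroni.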

Rattus norvegicus [9] = assay: Antiallodynic effect in it dosed Wistar rat measured 7 days post CCI challenge by Von Frey test; format: functional; in short: as §3
Rattus norvegicus [10] = assay: Reduction of hyperalgesia in it dosed Wistar rat measured 7 days post CCI challenge by cold plate test; format: functional; in short: as §1
Rattus norvegicus [11] = organism: Rattus norvegicus; assay: Toxicity in Wistar rat chronic constriction injury model at 1 nmol, it measured 7 days post CCI challenge; format: organism-based; details: in vivo, icv_or_intrathecal, 168 h
Rattus norvegicus [12] = organism: Rattus norvegicus; assay: Antinociceptive activity in Wistar rat at 1 nmol, it after 30 mins by tail flick test; format: functional; in short: as §5
Rattus norvegicus [13] = assay: Toxicity in Wistar rat assessed as seizures at 9.5 nmol, iv; format: organism-based; details: in vivo
Rattus norvegicus [14] = organism: Rattus norvegicus; assay: Selectivity ratio of Ki for rat brain DOR to Ki for rat brain MOR
Rattus norvegicus [15] = assay: Antiallodynic effect in Wistar rat chronic constriction injury model assessed as tolerance to neuropathic pain at 1 nmol, it qd for 6 days administered from 7 days post CCI challenge to day 13 by Von Frey test; format: functional, organism-based; in short: as §4
Rattus norvegicus [16] = assay: Antinociceptive activity in it dosed Wistar rat after 30 mins by tail flick test; format: functional; in short: as §5
Rattus norvegicus [17] = assay: Antiallodynic effect in Wistar rat chronic constriction injury model assessed as cross tolerance developement pretreated with morphine at 3.5 nmol, it qd for 6 days administered from 7 days post CCI challenge to day 13 measured 30 mins post compound challenge by Von Frey test; format: functional, organism-based; in short: as §2
Rattus norvegicus [18] = organism: Rattus norvegicus; assay: Antinociceptive activity in Wistar rat at 0.1 to 11 nmol, it after 30 mins to 2 hrs by tail flick test; format: functional, organism-based

Structure (SMILES): Cc1cc(O)cc(C)c1C[C@H](N)C(=O)N[C@H](CCCNC(=N)N)C(=O)N[C@H]1Cc2ccccc2CN(CCC(=O)N(C)Cc2ccccc2)C1=O
- Activity (Rattus norvegicus [1]): Active
- Activity (Rattus norvegicus [2]): inactive
- Activity (Rattus norvegicus [3]): Active
- Activity (Rattus norvegicus [4]): Active
- Activity (Rattus norvegicus [5]): Non-toxic
- Activity (Rattus norvegicus [6]): Toxic
- MPE (Rattus norvegicus [7]): 80%
- MPE (Rattus norvegicus [8]): 8.9%
- ED50 (Rattus norvegicus [9]): 0.24 nmol
- ED50 (Rattus norvegicus [10]): 0.34 nmol
- Activity (Rattus norvegicus [11]): Non-toxic
- MPE (Rattus norvegicus [12]): 30%
- Activity (Rattus norvegicus [13]): Non-toxic
- Ratio Ki (Rattus norvegicus [14]): 3.5
- Activity (Rattus norvegicus [15]): Active
- ED50 (Rattus norvegicus [16]): 2.78 nmol
- Activity (Rattus norvegicus [17]): inactive
- Activity (Rattus norvegicus [18]): Active
